Screens: PubChem, The Scripps Research Institute Molecular Screening Center
Only some compounds are listed: those with a hit (about 1.3% of all), similar ones and a draw of the others.
Tn6 DDE FP: inhibitors of Tn6 peptide binding to fibrin DD(E), primary screen, biochemical, fluorescence polarization, human fibrin, Tn6 probe; inhibition, % at 8.3 µM; hit rate 0.21% among 370,000; Fibrinogen beta chain (Homo sapiens), P02675; Fibrin DD(E) TRITC-Tn6 fluorescence polarization displacement;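 active = inhibition above a per-campaign cutoff: mean of compounds within control limits plus 3 SD, cut at about 15% in these data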;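 note: 0% = median of all compound wells on the plate and 100% = blocking peptide control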
Target sequence (P02675 whole entry, looked up): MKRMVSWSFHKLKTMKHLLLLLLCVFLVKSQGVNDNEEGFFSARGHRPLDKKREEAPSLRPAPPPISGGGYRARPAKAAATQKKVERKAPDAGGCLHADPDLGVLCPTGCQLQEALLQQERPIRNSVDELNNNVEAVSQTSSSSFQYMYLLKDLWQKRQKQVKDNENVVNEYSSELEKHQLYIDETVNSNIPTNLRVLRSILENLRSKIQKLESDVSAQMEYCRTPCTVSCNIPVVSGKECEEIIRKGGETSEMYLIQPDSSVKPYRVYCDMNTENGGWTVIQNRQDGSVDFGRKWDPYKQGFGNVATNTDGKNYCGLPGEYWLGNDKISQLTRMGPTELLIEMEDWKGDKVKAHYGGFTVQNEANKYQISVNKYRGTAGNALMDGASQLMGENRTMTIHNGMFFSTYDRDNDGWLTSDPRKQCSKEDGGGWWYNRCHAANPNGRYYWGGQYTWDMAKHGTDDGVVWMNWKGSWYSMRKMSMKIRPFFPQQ
DDE Tn7 FP inh: inhibitors of Tn7 peptide binding to fibrin DD(E), primary screen, biochemical, fluorescence polarization, human fibrin, Tn7 probe. inhibition, % at 8.3 µM. AID 720508, 2013. Fibrinogen beta chain (Homo sapiens), P02675. FP displacement of FITC-Tn7 peptide from fibrin DD(E); 0% = median of compound wells per plate. hit rate 0.13% among 370,000;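 active = inhibition above the mean of compounds falling within the control limits plus 3 SD of them, cut at about 14% in these data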;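 note: 0% = plate median of compound wells and 100% = 10 µM Aha-Tn7 peptide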
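Assay system: Human fibrin DD(E) protein | Medium: Tris buffer with calcium and detergent, pH 7.8 | Reagent: 0.1 µM fluorescent Tn7 | Compound dosing: Single point at 8.3 µM | Times: 10 min preincubation, 3 h with tracer, room temperature | Detection: Fluorescence polarization of the labelled Tn7 tracer | Controls: Aha-Tn7 high control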
TCR CD3 inh: inhibitors of human TCR-CD3 interaction, primary screen, biochemical, fluorescence, TAMRA-labeled TCR probe. AID 651800, 2012. inhibition, % at 9.4 µM. hit rate 0.37% among 360,000. T-cell receptor (TCR);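 note: recombinant mutant TCR 2C K166C tagged with TAMRA read by polarization; 0% = receptor in buffer alone and 100% = receptor with positive control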
mABHD4 FP: ABHD4 inhibitors, primary screen, biochemical, fluorescence polarization, mouse; inhibition, % at 8.92 µM; hit rate 0.54% among 370,000; purified mABHD4, FP-Rh probe fluorescence polarization; (Lyso)-N-acylphosphatidylethanolamine lipase (Mus musculus), Q8VD66; AID 720543, 2013;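 active = inhibition exceeding the mean over every tested compound plus 3 SD, cut at about 30% in these data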;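 note: 0% = plate median of compound wells and 100% = S159A mutant with DMSO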
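Assay system: wild-type mouse ABHD4 protein; compound: single nominal dose of 8.92 µM, 0.89% DMSO final; schedule: 45 min + 60 min at 25 °C; measured by: FP readout, ex 525 nm / em 598 nm; evaluation: % inhibition of FP-Rh probe binding versus controls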
HTRA1 inh: HTRA1 serine protease inhibitors, primary screen, biochemical, fluorescence polarization, HTS | Q92743 | recombinant HTRA1, FP-rhodamine activity-based probe | inhibition, % at 5.96 µM | hit rate 0.5% among 340,000; in the data active = inhibition above about 36%;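 note: 0% = enzyme with DMSO and 100% = wells lacking enzyme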
HTRA1 inh conf: HTRA1 protease inhibitors, retest, confirmation, biochemical, fluorescence polarization. inhibition, % at 5.96 µM. shares compounds with HTRA1 inh. recombinant HTRA1, FP-rhodamine activity-based probe. hit rate 66% among 1,600. AID 540248, 2011;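 active = mean inhibition over three repeats above a set limit taken from the earlier primary screen, cut at about 37% in these data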;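 note: 0% = HTRA1 with DMSO and 100% = wells lacking HTRA1; inhibitors block probe binding so polarization drops and inhibition rises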
BSA probe FL: compounds interfering with TAMRA-BSA probe, counter-screen for TCR-CD3 interaction inhibitor project, biochemical, fluorescence, TAMRA-labeled BSA. TAMRA-labeled BSA probe fluorescence counterscreen. inhibition, % at 9.4 µM. hit rate 10% among 1,200. shares compounds with TCR CD3 inh; in the data active = inhibition above about 23%;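 note: 0% = buffer low control and 100% = reference high control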
TCR-CD3 conf: TCR-CD3 interaction inhibitors, retest, confirmation, biochemical, fluorescence, TAMRA-labeled TCR probe; shares compounds with TCR CD3 inh; TAMRA-labeled TCR probe fluorescence binding assay; inhibition, % at 9.4 µM; hit rate 48% among 1,200; AID 652036, 2013
Tn6 DDE ctr: DD(E)-Tn6 binding inhibition, counter-screen; shares compounds with Tn6 DDE FP; Fibrin DD(E), TRITC-Tn6 fluorescence polarization displacement; 0% = median of compound wells, not DMSO; inhibition, % at 8.3 µM; hit rate 2% among 680;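 active = inhibition above the mean of test compounds lying between the control limits plus 3 SD of those, cut at about 14% in these data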;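 note: 0% = median of compound wells and 100% = wells with Aha-Tn7 blocking peptide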
Tn6 DDE conf: inhibitors of Tn6 peptide binding to fibrin DD(E), confirmation, biochemical, fluorescence polarization, human fibrin, Tn6 probe | shares compounds with Tn6 DDE FP | FP displacement of TRITC-Tn6 peptide from DD(E); 0% = per-plate median of test wells | inhibition, % at 8.3 µM | hit rate 10% among 680;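 active = inhibition above the mean of compounds lying within the control limits plus 3 SD, cut at about 16% in these data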;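 note: 100% = high control wells holding a competing inhibitor peptide at 10 µM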
ABHD4 confirm: ABHD4 inhibitors, retest, confirmation, biochemical, fluorescence polarization, mouse. shares compounds with mABHD4 FP. purified mABHD4, FP-Rh probe fluorescence polarization. inhibition, % at 8.92 µM. hit rate 55% among 1,800;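 active = mean inhibition across replicates above the hit cutoff set in the primary screen, cut at about 30% in these data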;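 note: 0% = wild-type ABHD4 with DMSO and 100% = catalytically dead S159A mutant with DMSO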
* marks the source's active call; other numbers are inactive results; . = not tested or not shown; + = active, no number. Cut-off read from the data, not from the text of the source, unless noted: active = inhibition above about 19%; inactive = the rest.

SMILES | Tn6 DDE FP | DDE Tn7 FP inh | TCR CD3 inh | mABHD4 FP | HTRA1 inh | HTRA1 inh conf | ABHD4 confirm | others
Cc1cc(C)c(C)c(N=Nc2nc3ccccc3n2C)c1C | 3 | -3 | 5 | 40* | 37* | 43* | 55*
CC(Nc1cccc2ccccc12)C(=O)N/N=C/c1ccccn1 (stereo unspecified) | 3 | 1 | -5 | 48* | 46* | 5 | 16
CCn1ccc(C(=O)Nc2ccc(N(C)C(C)=O)cc2)n1 | -4 | -3 | 6 | 5 | 3 | . | .
O=C(COc1cccc2c1CCNC2=O)Nc1cccc(F)c1 | 3 | 9 | 3 | -2 | -8 | . | .
CCCCCCCCCCCCCCCCn1cc[n+](C)c1 | -3 | -2 | -4 | 44* | 66* | 81* | 51*
NC(=S)N=Nc1c(O)cc(O)c2[nH]c(=O)ccc12 | -6 | -1 | 30* | 34* | 61* | 43* | 77*
CC1CCN(C2=C(NS(=O)(=O)c3ccc(Br)cc3)C(=O)c3ccccc3C2=O)CC1 | 3 | 0 | -2 | 41* | 36* | 86* | 65*
Cc1nn(C)c(Oc2ccc(Cl)cc2)c1C(=O)O | -11 | -3 | 8 | -1 | 5 | . | .
COc1ccc(N)c2c1C(=O)c1ccccc1C2=O | 72* | 3 | 4 | 44* | 38* | 34 | 1 | Tn6 DDE ctr=4;Tn6 DDE conf=58*
O=C(O)/C=C\C(=O)Nc1ccc(N2CCN(c3cccc(Cl)c3)CC2)cc1 | 3 | 3 | 21* | 42* | 52* | 40* | 21 | BSA probe FL=0;TCR-CD3 conf=4
O=C(Nc1cccnc1)c1ccc2nc(-c3ccccc3)c(-c3ccccc3)nc2c1 | -4 | 7 | -5 | -14 | -35 | . | .
COC(=O)c1cccc(Cn2ccc3ccc(-c4ccc5ccn(Cc6cccc(C(=O)OC)c6)c5c4)cc32)c1 | -6 | 1 | . | 3 | . | . | .
CCN=c1scc(C)n1/N=C/c1ccc(O)c(O)c1O | 1 | 0 | 27* | 60* | 60* | 81* | 49* | BSA probe FL=-20;TCR-CD3 conf=41*
CN(C)c1ccc(N/C=C/C(=O)c2ccccc2)cc1 | -4 | 3 | 8 | 46* | 54* | 5 | -15
Cc1nnc(SCC(N)=O)n1CCc1ccccc1 | 4 | 5 | 0 | 4 | 1 | . | .
Nc1ccc(O)c2c1C(=O)c1ccccc1C2=O | 130* | 2 | 43* | 87* | 88* | 96* | 74* | BSA probe FL=24*;TCR-CD3 conf=27*;Tn6 DDE ctr=8;Tn6 DDE conf=102*
Cc1[nH]c2ccccc2c1/C=N/Nc1ccccc1[N+](=O)[O-] | 1 | -1 | -4 | 59* | 68* | 74* | 73*
N#C/C(=C\c1ccc(OCc2ccc(C(=O)O)cc2)cc1)C(=O)NCc1ccccc1 | 8 | -8 | 4 | -13 | -14 | . | .
Cc1cc(C)c(Nc2cc(S(=O)(=O)O)c(N)c3c2C(=O)c2ccccc2C3=O)c(C)c1 | 4 | -4 | 6 | 77* | 66* | 67* | 110*
COc1ccc(/C=C/C(=O)NC(=S)NNC(=O)Cc2cccs2)cc1 | -2 | 7 | 11 | 3 | 8 | . | .
CCCCCCC(=O)N/N=C/c1ccco1 | -2 | -1 | 3 | -4 | 8 | . | .
COc1ccc(C)cc1NCc1cc(=O)oc2cc(-c3ccccc3)c(O)cc12 | -3 | 5 | 5 | -1 | 3 | . | .
C/C(CC(=O)N1CCCC1)=N\NC(=O)c1cc2ccccc2cc1O | -4 | 6 | 6 | 36* | 48* | 31 | 27
Cn1c(=O)c(C(=O)Nc2ncccc2O)c(O)c2ccccc21 | -2 | 4 | 16 | 0 | 0 | . | .
CC1=Nc2cccc3cccc(c23)N1 | -4 | -5 | 39* | 26 | 42* | 18 | . | BSA probe FL=45*;TCR-CD3 conf=23*
SMILES | Tn6 DDE FP | DDE Tn7 FP inh | TCR CD3 inh | mABHD4 FP | HTRA1 inh | HTRA1 inh conf | ABHD4 confirm | others
CCCCC(=Nc1ccc(N)cc1)C1=C(O)C(C(=O)OC)C(C)(C)CC1=O (stereo unspecified) | 121* | 4 | 50* | 72* | 64* | 9 | 16 | BSA probe FL=14;TCR-CD3 conf=9;Tn6 DDE ctr=-4;Tn6 DDE conf=9
COC(=O)[C@@]1(C(C)C)N=C(c2cc(OC)c(OC)c(OC)c2)[C@]2(O1)C(=O)Nc1ccccc12 | -10 | -5 | -2 | -1 | . | . | .
CC1=CC(C)(C)N2C(=O)C(=Nc3ccc(O)cc3)c3cccc1c32 | 6 | -6 | 42* | 60* | 53* | 10 | 28 | BSA probe FL=5;TCR-CD3 conf=1
COc1ccc(OC)c(C2NC(=O)CCC2[N+](=O)[O-])c1 (stereo unspecified) | -1 | -8 | 3 | 7 | -3 | . | .
Cc1coc2c1C(=O)C(=O)c1c-2ccc2c1CCCC2(C)C | -9 | -6 | 123* | 49* | 67* | 66* | 58* | BSA probe FL=-1;TCR-CD3 conf=1
Cc1ccc(NC(=S)NNc2ccc(C(=O)O)cc2[N+](=O)[O-])cc1C | -3 | -4 | 28* | 69* | 49* | 41* | 47* | BSA probe FL=-4;TCR-CD3 conf=15
CC(=O)c1sc(N/N=C\c2c(O)ccc3ccccc23)nc1C | 0 | -13 | 7 | 31* | 39* | 44* | 28
COc1ccc(N2C3=C(CC4=C2CCCC4=O)C(=O)CCC3)cc1 | 6 | 10 | 2 | 59* | 76* | 68* | 16
Oc1ccc(NCc2ccccc2OCc2ccccc2)cc1 | 14 | -3 | 26* | 81* | 49* | 25 | 27 | BSA probe FL=0;TCR-CD3 conf=-1
CCc1ccc(C(=O)NCC2(c3ccccc3)CCOCC2)o1 | 5 | 5 | 5 | -1 | -3 | . | .
